Activity calls are given as the source filed them. The calls are words filed in the database; no cut-off is given here.
What was measured:
[1] = biological target: Protein kinase C gamma type (Homo sapiens) (UniProt P05129); assay: Inhibition of human PKC gamma assessed as remaining activity at 10 uM in presence of ATP by radiometric kinase assay relative to control
[2] = biological target: cAMP-dependent protein kinase (PKA) (Homo sapiens) (UniProt P22694+P17612+P22612); assay: Inhibition of human PKA assessed as remaining activity at 10 uM in presence of ATP by radiometric kinase assay relative to control; type: protein assay
[3] = Toxicity in Emu-Myc driven transgenic mouse transplant model of B-cell lymphoma assessed as reduction in weight of bone marrow at 150 mg/kg, po administered for 9 days; type: organism-based; settings: in vivo, 216 h, time 9 day
[4] = biological target: Dual specificity tyrosine-phosphorylation-regulated kinase 2 (Homo sapiens) (UniProt Q92630); assay: Inhibition of human DYRK2 assessed as remaining activity at 10 uM in presence of ATP by radiometric kinase assay relative to control
[5] = Toxicity in CRTac:Ncr-Fox1 mouse xenografted with human HT-29 cells assessed as body weight at 12.5 mg/kg, po administered for 16 days in presence of gemcitabine relative to control; type: organism-based; settings: in vivo, 384 h, time 16 day
[6] = biological target: Serine/threonine-protein kinase 16 (Homo sapiens) (UniProt O75716); assay: Inhibition of human MPSK1 assessed as remaining activity at 10 uM in presence of ATP by radiometric kinase assay relative to control
[7] = biological target: Mitogen-activated protein kinase 9 (Homo sapiens) (UniProt P45984); assay: Inhibition of human JNK2 assessed as remaining activity at 10 uM in presence of ATP by radiometric kinase assay relative to control
[8] = biological target: Serine/threonine-protein kinase PAK 4 (Homo sapiens) (UniProt O96013); assay: Inhibition of human PAK4 assessed as remaining activity at 10 uM in presence of ATP by radiometric kinase assay relative to control
[9] = biological target: Protein kinase C zeta type (Homo sapiens) (UniProt Q05513); assay: Inhibition of human PKCz assessed as remaining activity at 10 uM in presence of ATP by radiometric kinase assay relative to control
[10] = biological target: Glycogen synthase kinase-3 beta (Homo sapiens) (UniProt P49841); assay: Inhibition of human GSK3b assessed as remaining activity at 10 uM in presence of ATP by radiometric kinase assay relative to control
[11] = Toxicity in Emu-Myc driven transgenic mouse transplant model of B-cell lymphoma assessed as change in water consumption at 150 mg/kg, po administered for 9 days; type: organism-based; settings: in vivo, 216 h, time 9 day
[12] = Toxicity in Emu-Myc driven transgenic mouse transplant model of B-cell lymphoma assessed as reduction in weight of thymus at 150 mg/kg, po administered for 9 days; type: organism-based; settings: in vivo, 216 h, time 9 day
[13] = Toxicity in Emu-Myc driven transgenic mouse transplant model of B-cell lymphoma assessed as reduction in weight of the mesenteric lymph nodes at 150 mg/kg, po administered for 9 days; type: organism-based; settings: in vivo, 216 h, time 9 day
[14] = biological target: Mitogen-activated protein kinase kinase kinase 1 (Homo sapiens) (UniProt Q13233); assay: Inhibition of human MEKK1 assessed as remaining activity at 10 uM in presence of ATP by radiometric kinase assay relative to control
[15] = biological target: AMP-activated protein kinase (AMPK) alpha-1/beta-1/gamma-1 (Homo sapiens, UniProt P54619+Q13131+Q9Y478); assay: Inhibition of AMPK alpha1/beta1/gamma1 (unknown origin) by FRET based Z-LYTE kinase assay; type: protein-complex assay
[16] = biological target: Fibroblast growth factor receptor 1 (Homo sapiens) (UniProt P11362); assay: Inhibition of human FGF-R1 assessed as remaining activity at 10 uM in presence of ATP by radiometric kinase assay relative to control
[17] = biological target: MAP/microtubule affinity-regulating kinase 3 (Homo sapiens, UniProt P27448); assay: Inhibition of human MARK3 by FRET based Z-LYTE kinase assay
[18] = species on record: Homo sapiens; assay: Inhibition of human VEG-FR assessed as remaining activity at 10 uM in presence of ATP by radiometric kinase assay relative to control
[19] = biological target: MAP kinase-activated protein kinase 5 (Homo sapiens) (UniProt Q8IW41); assay: Inhibition of human PRAK assessed as remaining activity at 10 uM in presence of ATP by radiometric kinase assay relative to control
[20] = biological target: Receptor-interacting serine/threonine-protein kinase 2 (Homo sapiens) (UniProt O43353); assay: Inhibition of human RIPK2 assessed as remaining activity at 10 uM in presence of ATP by radiometric kinase assay relative to control
[21] = biological target: Serine/threonine-protein kinase 26 (Homo sapiens) (UniProt Q9P289); assay: Inhibition of human MST4 assessed as remaining activity at 10 uM in presence of ATP by radiometric kinase assay relative to control
[22] = biological target: Dual specificity protein kinase CLK2 (Homo sapiens, UniProt P49760); assay: Inhibition of human CLK2 by FRET based Z-LYTE kinase assay
[23] = biological target: Receptor tyrosine-protein kinase erbB-4 (Homo sapiens) (UniProt Q15303); assay: Inhibition of human HER4 assessed as remaining activity at 10 uM in presence of ATP by radiometric kinase assay relative to control
[24] = Toxicity in Emu-Myc driven transgenic mouse transplant model of B-cell lymphoma assessed as increase in weight of spleen at 150 mg/kg, po administered for 9 days; type: organism-based; settings: in vivo, 216 h, time 9 day
[25] = biological target: RAC-alpha serine/threonine-protein kinase (Homo sapiens) (UniProt P31749); assay: Inhibition of human PKBa assessed as remaining activity at 10 uM in presence of ATP by radiometric kinase assay relative to control
[26] = biological target: Aurora kinase B (Homo sapiens) (UniProt Q96GD4); assay: Inhibition of human AuroraB assessed as remaining activity at 10 uM in presence of ATP by radiometric kinase assay relative to control
[27] = biological target: Serine/threonine-protein kinase PLK1 (Homo sapiens) (UniProt P53350); assay: Inhibition of human PLK1 assessed as remaining activity at 10 uM in presence of ATP by radiometric kinase assay relative to control
[28] = biological target: Mitogen-activated protein kinase 15 (Homo sapiens, UniProt Q8TD08); assay: Inhibition of human ERK8 in presence of ATP by radiometric kinase assay
[29] = biological target: Insulin receptor (Homo sapiens) (UniProt P06213); assay: Inhibition of human IR assessed as remaining activity at 10 uM in presence of ATP by radiometric kinase assay relative to control
[30] = tested on: HT-29; assay: Induction of cell cycle arrest in human HT-29 cells assessed as decrease in accumulation of cells at G0/G1 phase at 1 to 5 uM incubated for 24 hrs by BrdU and PI staining based flow cytometry analysis; type: functional; settings: dose 1-5 µM
In short: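 HT29 cells exposed for 24h, stained with bromodeoxyuridine and propidium iodide, and cell-cycle distribution measured by flow cytometry.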

[31] = biological target: Serine/threonine-protein kinase PAK 6 (Homo sapiens) (UniProt Q9NQU5); assay: Inhibition of human PAK6 assessed as remaining activity at 10 uM in presence of ATP by radiometric kinase assay relative to control

Sequence of Aurora kinase B (Homo sapiens) (Q96GD4 whole entry): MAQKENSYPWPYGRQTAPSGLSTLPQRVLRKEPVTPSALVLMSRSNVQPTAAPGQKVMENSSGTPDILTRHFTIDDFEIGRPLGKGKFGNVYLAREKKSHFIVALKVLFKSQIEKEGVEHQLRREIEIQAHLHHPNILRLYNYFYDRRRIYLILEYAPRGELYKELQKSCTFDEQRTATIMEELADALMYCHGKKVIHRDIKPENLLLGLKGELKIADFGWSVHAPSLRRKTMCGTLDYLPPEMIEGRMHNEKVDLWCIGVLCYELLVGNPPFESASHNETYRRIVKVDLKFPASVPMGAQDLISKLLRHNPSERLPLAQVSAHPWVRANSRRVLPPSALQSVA
Sequence of Glycogen synthase kinase-3 beta (Homo sapiens) (P49841 whole entry, looked up): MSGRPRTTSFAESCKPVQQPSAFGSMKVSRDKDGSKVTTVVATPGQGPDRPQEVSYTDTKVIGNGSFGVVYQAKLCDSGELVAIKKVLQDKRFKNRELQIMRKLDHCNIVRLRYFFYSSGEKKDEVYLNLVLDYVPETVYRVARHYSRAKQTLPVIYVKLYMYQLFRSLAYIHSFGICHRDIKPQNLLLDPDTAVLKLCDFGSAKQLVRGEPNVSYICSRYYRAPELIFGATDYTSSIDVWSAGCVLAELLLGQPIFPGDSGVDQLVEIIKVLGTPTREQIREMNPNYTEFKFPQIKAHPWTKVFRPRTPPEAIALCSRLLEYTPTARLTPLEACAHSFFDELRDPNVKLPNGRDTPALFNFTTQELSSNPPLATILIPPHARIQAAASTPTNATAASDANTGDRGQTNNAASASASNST
Sequence of Protein kinase C zeta type (Homo sapiens) (Q05513 whole entry): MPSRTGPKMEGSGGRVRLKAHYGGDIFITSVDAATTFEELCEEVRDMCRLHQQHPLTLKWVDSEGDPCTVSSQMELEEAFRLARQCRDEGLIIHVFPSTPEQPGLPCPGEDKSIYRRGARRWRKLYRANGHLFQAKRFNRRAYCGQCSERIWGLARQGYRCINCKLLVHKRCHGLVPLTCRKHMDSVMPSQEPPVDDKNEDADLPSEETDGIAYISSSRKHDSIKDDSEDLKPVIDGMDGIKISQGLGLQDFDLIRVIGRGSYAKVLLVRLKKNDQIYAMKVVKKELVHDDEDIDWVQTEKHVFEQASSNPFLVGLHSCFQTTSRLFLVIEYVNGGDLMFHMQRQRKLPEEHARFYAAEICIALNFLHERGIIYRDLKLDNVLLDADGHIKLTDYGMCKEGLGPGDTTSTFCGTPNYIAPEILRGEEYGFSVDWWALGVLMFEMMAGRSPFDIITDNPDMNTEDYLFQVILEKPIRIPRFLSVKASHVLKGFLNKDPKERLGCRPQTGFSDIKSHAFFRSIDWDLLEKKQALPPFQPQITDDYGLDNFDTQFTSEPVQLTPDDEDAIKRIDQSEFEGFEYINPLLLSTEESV
Sequence of AMP-activated protein kinase (AMPK) alpha-1/beta-1/gamma-1 (P54619 whole entry): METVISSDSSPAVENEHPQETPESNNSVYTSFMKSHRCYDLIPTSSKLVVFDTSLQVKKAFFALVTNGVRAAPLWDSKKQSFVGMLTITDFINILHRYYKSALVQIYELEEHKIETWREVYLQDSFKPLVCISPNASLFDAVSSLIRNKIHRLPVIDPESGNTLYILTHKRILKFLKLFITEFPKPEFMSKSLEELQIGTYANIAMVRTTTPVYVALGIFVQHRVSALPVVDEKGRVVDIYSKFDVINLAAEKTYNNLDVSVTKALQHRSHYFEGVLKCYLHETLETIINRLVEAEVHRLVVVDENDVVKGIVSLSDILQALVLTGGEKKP
Sequence of AMP-activated protein kinase (AMPK) alpha-1/beta-1/gamma-1 (Q9Y478 whole entry): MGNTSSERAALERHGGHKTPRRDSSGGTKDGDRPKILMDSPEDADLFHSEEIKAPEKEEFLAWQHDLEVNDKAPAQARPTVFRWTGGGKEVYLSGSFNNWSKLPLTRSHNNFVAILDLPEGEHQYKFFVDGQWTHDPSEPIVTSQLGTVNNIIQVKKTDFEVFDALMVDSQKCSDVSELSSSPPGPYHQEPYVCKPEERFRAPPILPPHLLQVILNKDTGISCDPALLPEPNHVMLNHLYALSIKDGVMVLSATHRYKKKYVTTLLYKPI
Sequence of AMP-activated protein kinase (AMPK) alpha-1/beta-1/gamma-1 (Q13131 whole entry): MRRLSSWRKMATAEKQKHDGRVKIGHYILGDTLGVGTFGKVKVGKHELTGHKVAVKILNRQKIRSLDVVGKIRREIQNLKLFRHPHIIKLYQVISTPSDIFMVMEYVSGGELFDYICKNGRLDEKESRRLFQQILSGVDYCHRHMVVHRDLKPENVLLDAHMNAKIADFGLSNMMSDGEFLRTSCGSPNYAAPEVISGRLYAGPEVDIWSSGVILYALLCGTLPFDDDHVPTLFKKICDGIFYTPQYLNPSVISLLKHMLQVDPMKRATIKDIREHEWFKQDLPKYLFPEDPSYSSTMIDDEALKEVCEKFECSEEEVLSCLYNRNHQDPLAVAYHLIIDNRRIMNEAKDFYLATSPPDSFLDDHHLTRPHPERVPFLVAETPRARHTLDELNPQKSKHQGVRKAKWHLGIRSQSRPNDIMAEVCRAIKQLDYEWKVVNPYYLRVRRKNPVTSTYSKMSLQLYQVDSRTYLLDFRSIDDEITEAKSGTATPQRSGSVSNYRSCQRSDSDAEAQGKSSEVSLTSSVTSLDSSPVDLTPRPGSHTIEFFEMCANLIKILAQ
Sequence of Dual specificity protein kinase CLK2 (P49760 whole entry): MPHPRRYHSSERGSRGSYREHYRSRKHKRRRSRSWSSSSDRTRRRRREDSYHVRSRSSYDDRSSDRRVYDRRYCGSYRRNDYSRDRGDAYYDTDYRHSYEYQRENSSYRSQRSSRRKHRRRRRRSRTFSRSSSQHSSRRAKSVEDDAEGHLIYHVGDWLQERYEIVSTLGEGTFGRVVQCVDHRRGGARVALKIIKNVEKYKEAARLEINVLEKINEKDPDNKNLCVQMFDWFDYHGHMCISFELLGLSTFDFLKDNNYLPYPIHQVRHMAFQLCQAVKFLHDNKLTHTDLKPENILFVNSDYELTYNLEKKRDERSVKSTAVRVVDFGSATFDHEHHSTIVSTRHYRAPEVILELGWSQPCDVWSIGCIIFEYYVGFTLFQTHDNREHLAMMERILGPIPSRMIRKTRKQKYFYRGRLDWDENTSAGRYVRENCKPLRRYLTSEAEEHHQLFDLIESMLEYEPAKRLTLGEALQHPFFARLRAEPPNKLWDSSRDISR
Sequence of Serine/threonine-protein kinase PAK 4 (Homo sapiens) (O96013 whole entry, looked up): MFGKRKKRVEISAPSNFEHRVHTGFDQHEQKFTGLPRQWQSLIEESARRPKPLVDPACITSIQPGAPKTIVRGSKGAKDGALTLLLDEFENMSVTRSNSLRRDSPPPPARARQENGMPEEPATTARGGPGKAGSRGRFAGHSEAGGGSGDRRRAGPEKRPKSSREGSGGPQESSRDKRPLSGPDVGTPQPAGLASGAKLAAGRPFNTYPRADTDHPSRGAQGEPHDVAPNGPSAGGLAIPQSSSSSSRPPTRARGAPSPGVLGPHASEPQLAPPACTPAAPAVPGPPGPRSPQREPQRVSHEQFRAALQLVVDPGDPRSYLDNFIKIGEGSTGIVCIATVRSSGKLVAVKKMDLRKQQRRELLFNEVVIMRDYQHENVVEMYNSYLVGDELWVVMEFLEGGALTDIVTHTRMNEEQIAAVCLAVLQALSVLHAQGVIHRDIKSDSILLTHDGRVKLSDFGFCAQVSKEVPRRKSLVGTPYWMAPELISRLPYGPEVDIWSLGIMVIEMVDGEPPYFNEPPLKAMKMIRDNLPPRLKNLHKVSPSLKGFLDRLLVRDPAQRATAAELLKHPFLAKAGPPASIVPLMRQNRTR
Sequence of Mitogen-activated protein kinase 9 (Homo sapiens) (P45984 whole entry, looked up): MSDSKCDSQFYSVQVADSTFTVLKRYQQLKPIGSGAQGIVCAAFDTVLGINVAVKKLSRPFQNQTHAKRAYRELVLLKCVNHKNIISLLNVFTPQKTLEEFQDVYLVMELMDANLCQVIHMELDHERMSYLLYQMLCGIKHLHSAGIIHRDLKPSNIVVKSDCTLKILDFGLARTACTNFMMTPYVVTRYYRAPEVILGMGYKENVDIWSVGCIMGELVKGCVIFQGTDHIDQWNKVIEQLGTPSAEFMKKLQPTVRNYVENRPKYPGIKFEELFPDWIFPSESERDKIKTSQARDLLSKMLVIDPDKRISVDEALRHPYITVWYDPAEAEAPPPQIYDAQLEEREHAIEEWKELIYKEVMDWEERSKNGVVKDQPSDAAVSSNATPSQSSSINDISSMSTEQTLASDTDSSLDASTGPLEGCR
Sequence of Mitogen-activated protein kinase 15 (Q8TD08 whole entry): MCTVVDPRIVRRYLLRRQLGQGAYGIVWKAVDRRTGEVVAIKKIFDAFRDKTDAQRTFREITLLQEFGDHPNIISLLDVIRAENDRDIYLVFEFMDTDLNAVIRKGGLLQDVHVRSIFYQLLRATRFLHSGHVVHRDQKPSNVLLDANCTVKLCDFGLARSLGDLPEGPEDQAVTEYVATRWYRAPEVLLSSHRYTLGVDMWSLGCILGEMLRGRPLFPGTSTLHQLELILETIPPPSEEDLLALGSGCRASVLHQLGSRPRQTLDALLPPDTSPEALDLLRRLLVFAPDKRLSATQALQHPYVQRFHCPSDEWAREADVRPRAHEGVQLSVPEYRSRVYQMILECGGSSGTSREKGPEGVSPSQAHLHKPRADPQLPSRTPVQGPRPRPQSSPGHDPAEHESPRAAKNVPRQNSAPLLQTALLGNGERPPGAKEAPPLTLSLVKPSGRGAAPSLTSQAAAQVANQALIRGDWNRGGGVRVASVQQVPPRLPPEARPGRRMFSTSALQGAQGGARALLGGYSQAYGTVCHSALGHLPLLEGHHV
Sequence of Serine/threonine-protein kinase 16 (Homo sapiens) (O75716 whole entry): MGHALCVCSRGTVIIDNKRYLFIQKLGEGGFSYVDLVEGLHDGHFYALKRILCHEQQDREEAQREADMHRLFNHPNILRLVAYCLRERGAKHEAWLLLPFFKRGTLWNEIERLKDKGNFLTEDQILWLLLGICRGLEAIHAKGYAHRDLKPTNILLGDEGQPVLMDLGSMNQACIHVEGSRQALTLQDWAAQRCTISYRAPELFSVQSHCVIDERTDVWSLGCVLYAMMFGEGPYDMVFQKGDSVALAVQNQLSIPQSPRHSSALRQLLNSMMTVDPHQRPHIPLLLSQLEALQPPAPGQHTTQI

In the case of `N#Cc1cnc(Nc2cc(NC[C@H]3CNCCO3)c(C(F)(F)F)cn2)cn1` [SRA-737], the Activity [1] is reported as 87%, the Activity [2] is reported as 93% and the Activity [3] is reported as “Toxic”. For the same compound, the Activity [4] was 61%, the Activity [5] was 97.5% and the Activity [6] was 122%. The Activity [7] was 107%, the Activity [8] was 49% and the Activity [9] was 92%. For the same compound, the Activity [10] was 47%, the Activity [11] was “Non-Toxic” and the Activity [12] was “Toxic”. For the same compound, the Activity [13] was “Toxic”, the Activity [14] was 77% and the IC50 [15] was 2.97 µM. The Activity [16] was 33%, the IC50 [17] was 0.698 µM and the Activity [18] was 13%. The Activity [19] was 71%, the Activity [20] was 101% and the Activity [21] was 44%. The IC50 [22] was 1.37 µM, the Activity [23] was 110% and the Activity [24] was “Toxic”. For the same compound, the Activity [25] was 93%, the Activity [26] was 26% and the Activity [27] was 103%. The IC50 [28] was 0.13 µM, the Activity [29] was 102% and the Activity [30] was “Active”. It also gave an Activity [31] of 77%.
